Test results from ChEMBL document CHEMBL4014347, “Targeting Mycolic Acid Transport by Indole-2-carboxamides for the Treatment of Mycobacterium abscessus Infections” (J Med Chem, 2017).
Calls of active or inactive are those of the source.

Key:
[1] = test system: Mycobacteroides abscessus; test: Antibacterial activity against Mycobacterium abscessus CIP104536 smooth variant infected in PMA activated THP-1 macrophages assessed as reduction in viable colony forming unit at 96 ug/ml measured upto 4 days post treatment by fluorescence microscopic method; type: functional
Method in brief: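 THP-1 cells in RPMI with 10% FBS, differentiated with 20 ng/mL PMA for 48 h at 37 °C; infected at MOI 1:2 for 2 h under 5% CO2; washed, 200 μg/mL amikacin for 1 h, washed; drug medium renewed daily; lysed in 1% Triton X100 at 0, 48, 96 h and plated for CFU; triplicates, two independent experiments.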

[2] = test system: Mycobacteroides abscessus; test: Antibacterial activity against Mycobacterium abscessus CIP104536 smooth variant expressing tdTomato infected in PMA activated THP-1 macrophages assessed as protection against […] infection after 4 days post treatment by microscopic method; type: functional
Method in brief: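 THP-1 macrophages, PMA-differentiated, infected with tdTomato-expressing M. abscessus, amikacin-treated and drug-exposed as in the CFU assay; at 96 h, bacteria-containing macrophages counted under fluorescence microscopy (4297 total cells) to give percentage of infected cells.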

[3] = test system: Mycobacteroides abscessus; test: Antibacterial activity against Mycobacterium abscessus CIP104536 smooth variant assessed as reduction in viable colony forming unit at 8 ug/ml after 4 days by time-kill assay; type: functional
Method in brief: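 Set up as microdilution MIC plates in cation-adjusted Mueller−Hinton broth with smooth CIP 104536; serial dilutions plated after 0, 24, 48, 72 and 96 h of drug exposure; CFU counted after 4 days at 30 °C; mean of triplicate log10 values, representative of three independent experiments.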

[4] = test system: Mycobacteroides abscessus; test: Antibacterial activity against non CF patient derived Mycobacterium abscessus subsp. abscessus isolate 2587 smooth variant after 3 to 5 days by two fold serial dilution method; type: functional
Method in brief: (§1)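 Broth microdilution in cation-adjusted Mueller−Hinton broth per CLSI; inoculum 5 × 10^6 CFU/mL of exponential-phase bacteria; two-fold serial dilutions, solvent-only wells as control; 30 °C for 3−5 days; MIC read visually and confirmed by absorbance at 560 nm; triplicate on three independent occasions.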

[5] = test system: Mycobacteroides abscessus; test: Antibacterial activity against CF patient derived Mycobacterium abscessus subsp. abscessus rough variant after 3 to 5 days by two fold serial dilution method; type: functional; method in brief: as §1
[6] = test system: Mycobacteroides abscessus; test: Antibacterial activity against CF patient derived Mycobacterium abscessus subsp. abscessus isolate 2648 rough variant after 3 to 5 days by two fold serial dilution method; type: functional; method in brief: as §1
[7] = test system: Mycobacterium tuberculosis; test: Antibacterial activity against Mycobacterium tuberculosis by AlamarBlue assay; type: functional
[8] = test system: Mycobacteroides abscessus; test: Antibacterial activity against Mycobacterium abscessus CIP_OK4-10 harboring MAB_4508 g925c/A309P mutant after 3 to 5 days by two fold serial dilution method; type: functional; method in brief: as §1
[9] = test system: Mycobacteroides abscessus; test: Inhibition of MmpL3 in Mycobacterium abscessus CIP104536 smooth variant assessed as reduction in trehalose dimycolate synthesis up to 6.2 ug/ml preincubated for 1 hr followed by [14C]acetic acid addition measured after 2 hrs by TLC based autoradiography analysis
Method in brief: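 Exponential cultures in 7H9 with OADC exposed to increasing drug concentrations for 1 h at 37 °C with agitation, then labelled with 1 μCi/mL [14C]acetate (56 mCi/mmol) for 2 h; apolar lipids (TMM, TDM) run on TLC in chloroform/methanol/water 40:8:1; MAME and arabinogalactan-bound mycolates in petroleum ether/acetone 95:5; autoradiography.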

[10] = test system: Mycobacteroides abscessus; test: Antibacterial activity against Mycobacterium abscessus CIP104536 after 3 to 5 days by two fold serial dilution method; type: functional
Method in brief: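 Broth microdilution per CLSI in cation-adjusted Mueller–Hinton broth; exponential-phase inoculum 5 × 10^6 CFU/mL; two-fold serial dilutions from highest concentration, solvent wells as control; 30 °C for 3−5 days; MIC read visually and confirmed by absorbance at 560 nm; triplicate on three independent occasions.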

[11] = test system: Mycobacteroides abscessus; test: Antibacterial activity against CF patient derived Mycobacterium abscessus subsp. abscessus isolate 3321 smooth variant after 3 to 5 days by two fold serial dilution method; type: functional; method in brief: as §1
[12] = test system: Mycobacterium tuberculosis; test: Inhibition of C-terminal His-tagged Mycobacterium tuberculosis Ag85C expressed in Escherichia coli C41 (DE3) at 2.5 to 50 uM after 1 hr by resorufin butyrate-based fluorescence assay
Method in brief: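 Purified Ag85C mycolyltransferase activity measured with the fluorescent probe resorufin butyrate; compounds tested at 2.5 to 50 μM.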

[13] = test system: Mycobacteroides abscessus; test: Antibacterial activity against CF patient derived Mycobacterium abscessus subsp. massiliense isolate 212 smooth variant after 3 to 5 days by two fold serial dilution method; type: functional; method in brief: as §1
[14] = Antibacterial activity against CF patient derived Mycobacterium abscessus subsp. bolletii isolate 114 smooth variant after 3 to 5 days by two fold serial dilution method; type: functional; settings: Mycobacteroides abscessus; method in brief: as §1
[15] = test system: Mycobacteroides abscessus; test: Antibacterial activity against CF patient derived Mycobacterium abscessus subsp. abscessus isolate 2069 smooth variant after 3 to 5 days by two fold serial dilution method; type: functional; method in brief: as §1
[16] = test system: Mycobacteroides abscessus; test: Antibacterial activity against Addison's disease patient derived Mycobacterium abscessus subsp. massiliense isolate CIP108297 rough variant after 3 to 5 days by two fold serial dilution method; type: functional; method in brief: as §1
[17] = test system: Mycobacteroides abscessus; test: Antibacterial activity against CF patient derived Mycobacterium abscessus subsp. abscessus isolate 1298 smooth variant after 3 to 5 days by two fold serial dilution method; type: functional; method in brief: as §1
[18] = test system: Mycobacteroides abscessus; test: Antibacterial activity against CF patient derived Mycobacterium abscessus subsp. massiliense isolate 140 smooth variant after 3 to 5 days by two fold serial dilution method; type: functional; method in brief: as §1
[19] = test system: Mycobacteroides abscessus; test: Antibacterial activity against CF patient derived Mycobacterium abscessus subsp. massiliense isolate 122 smooth variant after 3 to 5 days by two fold serial dilution method; type: functional; method in brief: as §1
[20] = test system: Mycobacteroides abscessus; test: Antibacterial activity against CF patient derived Mycobacterium abscessus subsp. massiliense isolate 210 rough variant after 3 to 5 days by two fold serial dilution method; type: functional; method in brief: as §1
[21] = test system: Mycobacteroides abscessus; test: Antibacterial activity against Mycobacterium abscessus CIP_PIPD1 harboring MAB_4508 g925c/A309P mutant after 3 to 5 days by two fold serial dilution method; type: functional; method in brief: as §1
[22] = Antibacterial activity against non CF patient derived Mycobacterium abscessus subsp. bolletii isolate 19 rough variant after 3 to 5 days by two fold serial dilution method; type: functional; settings: Mycobacteroides abscessus; method in brief: as §1
[23] = test system: Mycobacteroides abscessus; test: Antibacterial activity against CF patient derived Mycobacterium abscessus subsp. massiliense isolate 100 smooth variant after 3 to 5 days by two fold serial dilution method; type: functional; method in brief: as §1
[24] = test system: Mycobacteroides abscessus; test: Antibacterial activity against Mycobacterium abscessus CIP104536 smooth variant harboring pMV261 MAB_4508 wild type at 0.5 to 1 ug/ml after 3 days; type: functional
Method in brief: (§2)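 M. abscessus overexpressing wild-type or A309P MAB_4508 from pMV261 plated on 7H10 agar with 10% OADC containing drug; plates incubated at 30 °C for 3 days before growth inspection.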

[25] = test system: Mycobacteroides abscessus; test: Antibacterial activity against CF patient derived Mycobacterium abscessus subsp. abscessus isolate 2524 rough variant after 3 to 5 days by two fold serial dilution method; type: functional; method in brief: as §1
Vero = test: Cytotoxicity against African green monkey Vero cells; type: cell-based; settings: Chlorocebus sabaeus
[26] = test system: Mycobacteroides abscessus; test: Antibacterial activity against non CF patient derived Mycobacterium abscessus subsp. abscessus isolate CIP104536 smooth variant after 3 to 5 days by two fold serial dilution method; type: functional; method in brief: as §1
[27] = Antibacterial activity against non CF patient derived Mycobacterium abscessus subsp. bolletii isolate 17 smooth variant after 3 to 5 days by two fold serial dilution method; type: functional; settings: Mycobacteroides abscessus; method in brief: as §1
[28] = test system: Mycobacteroides abscessus; test: Antibacterial activity against Mycobacterium abscessus CIP104536 smooth variant assessed as reduction in viable colony forming unit at […] after 4 days by time-kill assay; type: functional
[29] = Antibacterial activity against CF patient derived Mycobacterium abscessus subsp. bolletii isolate 108 rough variant after 3 to 5 days by two fold serial dilution method; type: functional; settings: Mycobacteroides abscessus; method in brief: as §1
[30] = Antibacterial activity against Mycobacterium abscessus subsp. bolletii isolate CIP108541 smooth variant after 3 to 5 days by two fold serial dilution method; type: functional; settings: Mycobacteroides abscessus; method in brief: as §1
[31] = test system: Mycobacteroides abscessus; test: Antibacterial activity against CF patient derived Mycobacterium abscessus subsp. abscessus smooth variant after 3 to 5 days by two fold serial dilution method; type: functional; method in brief: as §1
[32] = test system: Mycobacteroides abscessus; test: Antibacterial activity against CF patient derived Mycobacterium abscessus subsp. massiliense isolate 111 smooth variant after 3 to 5 days by two fold serial dilution method; type: functional; method in brief: as §1
[33] = test system: Mycobacteroides abscessus; test: Antibacterial activity against non CF patient derived Mycobacterium abscessus subsp. abscessus isolate CIP104536 rough variant after 3 to 5 days by two fold serial dilution method; type: functional; method in brief: as §1
[34] = Antibacterial activity against CF patient derived Mycobacterium abscessus subsp. bolletii isolate 97 smooth variant after 3 to 5 days by two fold serial dilution method; type: functional; settings: Mycobacteroides abscessus; method in brief: as §1
[35] = test system: Mycobacteroides abscessus; test: Antibacterial activity against CF patient derived Mycobacterium abscessus subsp. massiliense isolate 120 smooth variant after 3 to 5 days by two fold serial dilution method; type: functional; method in brief: as §1
[36] = test system: Mycobacteroides abscessus; test: Antibacterial activity against Addison's disease patient derived Mycobacterium abscessus subsp. massiliense isolate CIP108297 smooth variant after 3 to 5 days by two fold serial dilution method; type: functional; method in brief: as §1
[37] = Selectivity index, ratio of IC50 for African green monkey Vero cells to MIC for Mycobacterium abscessus CIP104536; type: toxicity; settings: read-out: Selectivity Index
[38] = test system: Mycobacteroides abscessus; test: Antibacterial activity against CF patient derived Mycobacterium abscessus subsp. massiliense isolate 107 smooth variant after 3 to 5 days by two fold serial dilution method; type: functional; method in brief: as §1
[39] = Antibacterial activity against CF patient derived Mycobacterium abscessus subsp. bolletii isolate 112 rough variant after 3 to 5 days by two fold serial dilution method; type: functional; settings: Mycobacteroides abscessus; method in brief: as §1
[40] = Antibacterial activity against CF patient derived Mycobacterium abscessus subsp. bolletii isolate 116 smooth variant after 3 to 5 days by two fold serial dilution method; type: functional; settings: Mycobacteroides abscessus; method in brief: as §1
[41] = Selectivity index, ratio of IC50 for African green monkey Vero cells to MIC=<90 for Mycobacterium tuberculosis; type: toxicity; settings: read-out: Selectivity Index
[42] = test system: Mycobacteroides abscessus; test: Antibacterial activity against CF patient derived Mycobacterium abscessus subsp. massiliense isolate 185 smooth variant after 3 to 5 days by two fold serial dilution method; type: functional; method in brief: as §1
[43] = test system: Mycobacteroides abscessus; test: Antibacterial activity against Mycobacterium abscessus CIP104536 smooth variant harboring pMV261 MAB_4508_A309P mutant at 0.5 to 1 ug/ml after 3 days; type: functional; method in brief: as §2
[44] = test system: Mycobacteroides abscessus; test: Antibacterial activity against non CF patient derived Mycobacterium abscessus subsp. abscessus isolate 3022 rough variant after 3 to 5 days by two fold serial dilution method; type: functional; method in brief: as §1

C[C@@H](O)[C@H]1C(=O)N2C(C(=O)O)=C(SCCNC=N)C[C@H]12
active: Activity [1] | Activity [2] | Activity [3]

O=C(NC1CCCCCC1)c1cc2ccc(Br)cc2[nH]1
0.25 µg/mL: MIC [4] | MIC [34] | MIC [36] | MIC [38]
1 µg/mL: MIC [40]
0.125 µg/mL: MIC [5] | MIC [6] | MIC [10] | MIC [11] | MIC [13] | MIC [14] | MIC [15] | MIC [16] | MIC [17] | MIC [18] | MIC [19] | MIC [20] | MIC [22] | MIC [23] | MIC [25] | MIC [26] | MIC [27] | MIC [30] | MIC [31] | MIC [32] | MIC [35] | MIC [42] | MIC [44]
0.5 µg/mL: MIC [29]
active: inhibition [9] Dose-dependent effect | Activity [24] | Activity [28]
0.0625 µg/mL: MIC [33] | MIC [39]
≥ 512: selectivity ratio [37]
≥ 2050: selectivity ratio [41]
inactive: inhibition [12] | Activity [43]
0.0313 µg/mL: MIC=<90 [7]
≥ 64 µg/mL: IC50 (Vero)
32 µg/mL: MIC [8] | MIC [21]
